Compounds with a hit are over-represented: about 2.2% of the library has one in this group of screens.
SKN-1 block = suppressors of acrylamide-induced Pgst-4::GFP reporter in worms, primary screen, SKN-1 inhibitor project, whole organism, uHTS, GFP/RFP fluorescence ratio, strain VP596. C. elegans VP596 Pgst-4::GFP/RFP ratio, 24 h. inhibition, % at 21.8 µM. hit rate 0.49% among 360,000. AID 624304, 2012;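 active = interference check ratio from 0.5 to 1.5 plus GFP to RFP signal ratio inhibition reaching or exceeding a fixed threshold, cut at about 30% in these data, passing the limit was not always enough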
MT1-MMP act inh = blockers of MT1-MMP proenzyme processing, primary screen, HT1080 RFP-PRO-GFP cells, GFP/RFP fluorescence; Matrix metalloproteinase-14 (Homo sapiens), P50281; GFP/RFP ratio fluorescence, overnight; percent of plate control window, DMSO zero; GFP/RFP ratio change, % at 20 µM; hit rate 0.061% among 360,000; AID 651647, 2012;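 active = GFP/RFP ratio change of at least 30% with cell ATP level not reduced by more than half and red fluorescence within 50% of control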
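Assay system: HT1080 cells carrying an RFP-PRO-GFP reporter | Dosing: Single dose of 20 µM compound, 1% DMSO final | Incubation: Cells overnight before dosing, compound overnight, 37 °C, 5% CO2 | Evaluation: GFP/RFP fluorescence ratio | Control set: DMSO and RFP-L50D-GFP cell wells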
KLK7 zymogen act = proKLK7 zymogen activators, primary screen, biochemical, fluorescence intensity; hit rate 0.9% among 370,000; activation, % at 7 µM; purified proKLK7, EDANS-DABCYL substrate fluorescence; 100% is mature enzyme control, 0% vehicle; Kallikrein-7 (Homo sapiens), P49862;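 active = activation above the mean of all tested compounds plus 3 SD, computed per campaign excluding outliers beyond control limits, cut at about 13% in these data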
Target sequence (P49862 whole entry, looked up): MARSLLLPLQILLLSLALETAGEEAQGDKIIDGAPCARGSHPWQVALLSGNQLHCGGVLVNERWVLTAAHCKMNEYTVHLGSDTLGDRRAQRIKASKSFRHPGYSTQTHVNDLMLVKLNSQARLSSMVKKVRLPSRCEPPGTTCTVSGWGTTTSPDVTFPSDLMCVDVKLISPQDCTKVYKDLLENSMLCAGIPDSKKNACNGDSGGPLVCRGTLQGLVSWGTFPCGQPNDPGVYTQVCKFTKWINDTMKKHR
Neddylation inh = inhibitors of cullin neddylation, primary screen, biochemical, TR-FRET, uHTS, NAE and Ubc12. NEDD8-conjugating enzyme Ubc12 (Homo sapiens) + NEDD8-activating enzyme E1 regulatory …. calls only at 25 µM. hit rate 0.58% among 360,000; in the data active = inhibition above about 36%
DDE Tn6 FP inh = inhibitors of Tn6 peptide binding to fibrin DD(E), primary screen, biochemical, fluorescence polarization, human fibrin, Tn6 probe; Fibrin DD(E) TRITC-Tn6 fluorescence polarization displacement; AID 720509, 2013; hit rate 0.21% among 370,000; inhibition, % at 8.3 µM;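 active = inhibition above a per-campaign cutoff: mean of compounds within control limits plus 3 SD, cut at about 15% in these data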;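 also: 0% = median of all compound wells on the plate and 100% = blocking peptide control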
DDE Tn7 FP inh = inhibitors of Tn7 peptide binding to fibrin DD(E), primary screen, biochemical, fluorescence polarization, human fibrin, Tn7 probe; Fibrinogen beta chain (Homo sapiens), P02675; FP displacement of FITC-Tn7 peptide from fibrin DD(E); 0% = median of compound wells per plate; inhibition, % at 8.3 µM; hit rate 0.13% among 370,000;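 active = inhibition above the mean of compounds falling within the control limits plus 3 SD of them, cut at about 14% in these data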;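 also: 0% = plate median of compound wells and 100% = 10 µM Aha-Tn7 peptide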
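Also added: labelled Tn7 tracer, 0.1 µM; Assay system: human fibrin DD(E) protein; Amount: 2 µM fibrin DD(E); Schedule: 10 min compound pre-incubation, 3 h probe incubation at room temperature; Repeats: one replicate per compound; Read-out basis: percent inhibition; Measured by: fluorescence polarization of the labelled Tn7 tracer.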
DDE Tn6 FP ctr = DD(E)-Tn6 binding inhibition, counter-screen; shares compounds with DDE Tn6 FP inh; Fibrin DD(E), TRITC-Tn6 fluorescence polarization displacement; 0% = median of compound wells, not DMSO; inhibition, % at 8.3 µM; hit rate 2% among 680;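 active = inhibition above the mean of test compounds lying between the control limits plus 3 SD of those, cut at about 14% in these data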;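 also: 0% = median of compound wells and 100% = wells with Aha-Tn7 blocking peptide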
DDE Tn6 confirm = inhibitors of Tn6 peptide binding to fibrin DD(E), confirmation, biochemical, fluorescence polarization, human fibrin, Tn6 probe | shares compounds with DDE Tn6 FP inh | FP displacement of TRITC-Tn6 peptide from DD(E); 0% = per-plate median of test wells | inhibition, % at 8.3 µM | hit rate 10% among 680;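 active = inhibition above the mean of compounds lying within the control limits plus 3 SD, cut at about 16% in these data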;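 also: 100% = high control wells holding a competing inhibitor peptide at 10 µM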
An asterisk follows results filed as active; i = inactive; . = not tested or not shown; + = active, no number.

SMILES	SKN-1 block	MT1-MMP act inh	KLK7 zymogen act	Neddylation inh	DDE Tn6 FP inh	DDE Tn7 FP inh	DDE Tn6 FP ctr	DDE Tn6 confirm
CN(Cc1ccccc1)Cc1c[nH]c2ccccc12	3.3	11.8	-0.3	i	16.6*	6.3	-2.0	-17.5
CC1(C(=O)NS(=O)(=O)c2cccs2)CCN1C(=O)CCc1ccc(Cl)cc1Cl (stereo not drawn)	-8.5	-5.1	-0.3	i	16.9*	3.0	4.5	3.7
CCc1nc2ccccc2c(C(=O)Nc2cc(C)ccc2C)c1C	3.2	0.2	0.7	i	-2.9	-3.7	.	.
O=c1c(Sc2ccccc2)c(C(F)(F)F)[nH]n1-c1ccccc1	7.9	-1.1	0.3	i	-1.4	-0.5	.	.
COc1cc(CC(=O)OCC(=O)NC2CCCCC2C)cc(OC)c1OC (stereo not drawn)	-8.0	-0.3	-0.1	i	25.6*	8.0	-8.3	-8.6
N#Cc1ccc(NC(=O)CSc2n[nH]c(=O)n2C2CC2)cc1	-0.2	-2.7	0.2	i	16.1*	3.2	3.4	4.3
COc1ccc(-n2c(=S)[nH]c3cc(C(=O)Nc4ccc(OC)c(OC)c4)ccc3c2=O)cc1	-6.5	-3.1	-0.4	i	16.9*	-2.1	-3.0	-12.1
COc1ccc(-c2cc(C(=O)N3CCCCCC3)c3cc(C)ccc3n2)cc1	-1.6	2.4	-90.2	.	-5.3	0.6	.	.
N#Cc1ccccc1NC(=O)COC(=O)/C=C/c1cn(-c2ccccc2)nc1-c1ccc(Cl)cc1	-6.3	1.6	0.5	i	-4.2	3.6	.	.
O=C(Nc1ccc2nn(-c3ccccc3)nc2c1)c1ccc(Br)o1	6.8	-1.6	-0.6	i	16.8*	3.4	1.0	-2.8
CCC(C)[C@H](NC(=O)NCCCN1CCOCC1)C(=O)OC (stereo partly drawn)	5.9	5.8	0.2	i	-12.3	-0.1	.	.
O=C1N=C(N2CCN(c3ccccc3)CC2)S/C1=C/c1ccco1	-6.8	5.8	-0.2	i	16.9*	2.9	9.2	2.1
Cc1ccc(-c2[nH]nc(N)c2N=Nc2cccc(Cl)c2C)cc1	9.8	6.1	0.5	i	17.5*	6.3	4.6	-0.3
CC(C)CC(=O)c1c[nH]c(C(=O)NCC2CCCO2)c1 (stereo not drawn)	18.8	6.1	0.2	i	-11.1	-4.7	.	.
Cc1cc(C)cc(NC(=O)N2CCNC(=O)C2CC(=O)Nc2cc(Cl)ccc2Cl)c1 (stereo not drawn)	12.3	9.0	-0.2	i	15.8*	5.8	8.1	-1.3
Cc1c(C(=O)NCc2ccc3c(c2)cc(C)n3C)cccc1[N+](=O)[O-]	55.2	62.2	-0.9	i	23.8*	2.2	-3.8	-7.0
Cc1nnn(-c2nonc2N)c1C(=O)N/N=C/c1ccccc1O	-0.2	1.5	-1.1	i	-7.0	4.7	.	.
CCCOc1ccc(N2C(=O)CC(N(Cc3ccco3)C(C)=O)C2=O)cc1 (stereo not drawn)	8.3	-1.0	-0.6	i	5.0	-1.6	.	.
CC(C)OC(=O)c1c(NS(=O)(=O)c2ccccc2)sc2c1CCCC2	-1.6	.	0.0	i	-3.3	-2.5	.	.
c1ccc(SCc2nc3ccccc3s2)nc1	30.6	-3.3	0.2	i	-4.4	5.3	.	.
CCOc1ccccc1N(CC(=O)N1CCCC1)S(C)(=O)=O	10.2	-1.5	-0.5	i	15.7*	11.2	0.6	1.0
Cc1c(-c2nc3ccccc3[nH]2)cnn1C	12.8	2.8	0.0	i	-0.8	-4.5	.	.
